The source of these data is ChEMBL document CHEMBL1138349 (J Med Chem, 2007).

Data set [1] concerns the target T1, Muscarinic acetylcholine receptor M1 (Homo sapiens, UniProt P11229).
T1 sequence (P11229 whole entry): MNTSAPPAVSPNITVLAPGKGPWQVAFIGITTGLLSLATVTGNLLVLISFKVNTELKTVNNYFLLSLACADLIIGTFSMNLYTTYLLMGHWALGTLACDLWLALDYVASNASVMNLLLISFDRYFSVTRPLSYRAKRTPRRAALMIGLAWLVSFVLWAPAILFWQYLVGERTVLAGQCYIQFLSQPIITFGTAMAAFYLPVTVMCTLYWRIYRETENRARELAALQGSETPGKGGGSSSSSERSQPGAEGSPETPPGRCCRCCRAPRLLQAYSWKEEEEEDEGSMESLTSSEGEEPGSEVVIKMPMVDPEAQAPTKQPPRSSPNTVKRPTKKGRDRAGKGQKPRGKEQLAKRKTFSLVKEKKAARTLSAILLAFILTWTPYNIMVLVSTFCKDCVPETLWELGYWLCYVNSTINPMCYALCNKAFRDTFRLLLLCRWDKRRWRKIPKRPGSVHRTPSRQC
Put plainly: Displacement of [N-methyl-3H]scopolamine from human recombinant muscarinic M1 receptor expressed in CHO cells. The class given is cell-based.

For the next data set, the target named is hERG (KCNH2) (Homo sapiens, UniProt Q12809). Put plainly: Inhibition of human hERG current at 1 uM. Background: The hERG channel carries a current that helps repolarise heart muscle cells.
Chain of hERG (KCNH2) (Q12809 whole entry): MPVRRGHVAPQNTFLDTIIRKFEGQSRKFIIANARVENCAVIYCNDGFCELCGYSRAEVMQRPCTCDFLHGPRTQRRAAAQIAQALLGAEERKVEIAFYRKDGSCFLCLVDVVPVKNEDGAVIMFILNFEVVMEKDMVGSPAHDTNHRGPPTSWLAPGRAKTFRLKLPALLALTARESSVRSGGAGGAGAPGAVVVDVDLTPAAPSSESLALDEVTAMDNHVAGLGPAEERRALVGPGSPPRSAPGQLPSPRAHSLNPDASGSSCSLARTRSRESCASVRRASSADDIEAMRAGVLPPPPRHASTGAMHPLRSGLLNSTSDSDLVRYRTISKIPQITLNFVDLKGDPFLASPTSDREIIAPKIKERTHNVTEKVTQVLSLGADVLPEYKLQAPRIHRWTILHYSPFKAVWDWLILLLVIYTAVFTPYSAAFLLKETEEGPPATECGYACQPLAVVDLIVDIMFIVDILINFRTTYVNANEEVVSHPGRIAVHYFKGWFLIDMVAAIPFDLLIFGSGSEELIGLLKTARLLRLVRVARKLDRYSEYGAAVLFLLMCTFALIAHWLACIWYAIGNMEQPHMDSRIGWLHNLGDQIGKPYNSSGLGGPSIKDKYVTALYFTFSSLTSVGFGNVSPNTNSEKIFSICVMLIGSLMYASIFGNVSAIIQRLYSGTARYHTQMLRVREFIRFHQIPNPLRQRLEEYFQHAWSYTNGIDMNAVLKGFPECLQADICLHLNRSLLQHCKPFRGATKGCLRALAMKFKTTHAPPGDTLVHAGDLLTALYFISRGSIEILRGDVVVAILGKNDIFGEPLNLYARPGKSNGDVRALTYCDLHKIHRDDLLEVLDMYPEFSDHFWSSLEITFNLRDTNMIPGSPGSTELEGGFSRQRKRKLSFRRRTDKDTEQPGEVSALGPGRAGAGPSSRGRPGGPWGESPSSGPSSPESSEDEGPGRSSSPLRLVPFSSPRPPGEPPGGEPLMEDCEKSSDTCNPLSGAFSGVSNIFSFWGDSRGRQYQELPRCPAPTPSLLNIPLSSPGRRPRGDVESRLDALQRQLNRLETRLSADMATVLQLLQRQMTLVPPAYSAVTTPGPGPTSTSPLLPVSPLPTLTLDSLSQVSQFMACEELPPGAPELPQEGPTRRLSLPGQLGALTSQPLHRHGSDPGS
The test system of another data set is Canis familiaris. The data set is described as follows: Inhibition of plasma DPP4 activity in Beagle dog at 1 mg/kg, po after 7 hrs. The following applies: Canis lupus familiaris, read-out: Inhibition.
Data set [2] in a line: Oral bioavailability in cynomolgus monkey at 5 mg/kg. The class given is ADME, organism-based, Macaca fascicularis. To be noted: in vivo.
Data set [3] is described as follows: Total mean residence time in cynomolgus monkey at 5 mg/kg, po. Type of data set: ADME, organism-based, Macaca fascicularis. Also noted: dose 5 mg/kg, route oral. The following applies: in vivo.
A short description of data set [4]: Dissociation constant, pKa corresponding to the protonation of the primary amino group. The class given is physicochemical.
The subject of the next data set is Rattus norvegicus. The data set is described as follows: Inhibition of plasma DPP4 activity in Han Wistar rat at 1 mg/kg, po after 7 hrs. To be noted: read-out: Inhibition.
Data set [5] in a line: Half life in rat at 5 mg/kg, po. Also noted: dose 5 mg/kg, route oral. To be noted: in vivo. Type of data set: ADME, organism-based.
Data set [6] deals with Mus musculus. The data set is described as follows: Reduction in plasma glucose excursion in db/db C57BL/KSJ mouse at 1 mg/kg, po by oral glucose tolerance test. To be noted: read-out: Inhibition.
Data set [7] in a line: Clearance in rat at 5 mg/kg, po and 5 mg/kg, iv. Type of data set: ADME, organism-based. To be noted: in vivo.
Data set [8] relates to Mus musculus. The data set is described as follows: Reduction in plasma glucose excursion in db/db C57BL/KSJ mouse at 0.1 mg/kg, po by oral glucose tolerance test. To be noted: read-out: Inhibition.
Data set [9] in a line: Total mean residence time in rat at 5 mg/kg, po. Type of data set: ADME, organism-based. Also noted: dose 5 mg/kg, route oral. To be noted: in vivo.
Data set [10] in a line: Volume of distribution at steady state in cynomolgus monkey at 5 mg/kg, po and 1.5 mg/kg, iv. The class given is ADME, organism-based, Macaca fascicularis. The following applies: in vivo, read-out: Vdss.
Data set [11] is described as follows: Aqueous solubility at pH 7.4. The following applies: buffer. Type of data set: physicochemical. In a few lines:
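Solubility was measured in aqueous medium at physiological pH 7.4, using a crystalline modification of the free base.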

For data set [12], the system named is Mus musculus. Put plainly: Inhibition of plasma DPP4 activity in db/db C57BL/KSJ mouse at 1 mg/kg, po after 30 mins of glucose administration. To be noted: 0.5 h, read-out: Inhibition.
For another data set, the system named is Rhesus monkey. Put plainly: Inhibition of plasma DPP4 activity in rhesus monkey at 1 mg/kg, po after 7 hrs. The following applies: Macaca mulatta, read-out: Inhibition.
Data set [13] can be described thus: Distribution coefficient, log D at pH 7.4. The class given is physicochemical. The following applies: octanol/water.
Data set [14] in a line: Dissociation constant, pKa corresponding to the protonation of the quinazoline. Type of data set: physicochemical.
Data set [15] can be described thus: Volume of distribution at steady state in rat at 5 mg/kg, po and 5 mg/kg, iv. Type of data set: ADME, organism-based. To be noted: in vivo, read-out: Vdss.
The nature of data set [16]: Oral bioavailability in rat at 5 mg/kg. The class given is ADME, organism-based. The following applies: in vivo.
The nature of data set [17]: Clearance in cynomolgus monkey at 5 mg/kg, po and 1.5 mg/kg, iv. The following applies: in vivo. The class given is ADME, organism-based, Macaca fascicularis.
A short description of data set [18]: Half life in cynomolgus monkey at 5 mg/kg, po. Type of data set: ADME, organism-based, Macaca fascicularis. The arrangement: dose 5 mg/kg, route oral. To be noted: in vivo.

With `CC(C)=CCn1c(N2CCC[C@H](N)C2)nc2c1c(=O)n(CC(=O)c1ccccc1)c(=O)n2C`, the IC50 in [1] worked out at 50 nM.

Take `CC#CCn1c(N2CCC[C@@H](N)C2)nc2c1c(=O)n(CC(=O)c1ccccc1)c(=O)n2C`: the IC50 in data set [1] is 6160 nM.

`CC#CCn1c(N2CCC[C@H](N)C2)nc2c1c(=O)n(CC(=O)c1ccccc1)c(=O)n2C`: the IC50 in data set [1] is 1130 nM.

On to `CC#CCn1c(N2CCC[C@@H](N)C2)nc2c1c(=O)n(CC(=O)c1ccccc1OCC(=O)NC)c(=O)n2C`, for which the concentration for half-maximal inhibition (IC50) in [1] was 1170 nM. The residual activity at 1 µM at hERG (KCNH2) worked out at 88%.

For the compound `CC(C)=CCn1c(N2CCC[C@@H](N)C2)nc2c1c(=O)n(CC(=O)c1ccccc1)c(=O)n2C`, the IC50 in data set [1] is 25 nM.

As for `CC#CCn1c(N2CCC[C@@H](N)C2)nc2c1c(=O)n(Cc1nc(C)cc3ccccc13)c(=O)n2C`, in data set [1], the IC50 turned out to be 430 nM. In addition, the residual activity at 1 µM at hERG (KCNH2) stood at 78%.

With `CC(C)=CCn1c(N2CCC[C@H](N)C2)nc2c1c(=O)n(Cc1nccc3ccccc13)c(=O)n2C`, in data set [1], the IC50 was 26 nM. On hERG (KCNH2), this compound yielded a residual activity at 1 µM of 51%.

Regarding `CC#CCn1c(N2CCC[C@@H](N)C2)nc2c1c(=O)n(Cc1ccc(OC)cc1)c(=O)n2C`, the IC50 in [1] turned out to be 518 nM. On hERG (KCNH2), this compound yielded a residual activity at 1 µM of 51%.

Consider `CC(C)=CCn1c(N2CCC[C@@H](N)C2)nc2c1c(=O)n(Cc1nccc3ccccc13)c(=O)n2C`, for which the IC50 in [1] turned out to be 5 nM. This compound also registered a residual activity at 1 µM at hERG (KCNH2) of 51%.

Turning to `CC#CCn1c(N2CCC[C@@H](N)C2)nc2c1c(=O)n(Cc1nc(C)c3ccccc3n1)c(=O)n2C` [LINAGLIPTIN], the inhibition in vivo at 1 mg/kg was greater than 70% in the data set with Canis familiaris; greater than 70% in the data set on Rattus norvegicus; 66% in the data set with Mus musculus [6]; 76% with Mus musculus [12]; greater than 70% in the data set on Rhesus monkey. For the same compound, the bioavailability in [2] turned out to be 50.1%; in data set [16], 50.7%. Also, the MRT worked out at 17.4 h in data set [3] and 14.3 h in [9]. Besides, the IC50 in data set [1] turned out to be 295 nM. Also, the pKa came out at 8.6 in [4] and 1.9 in [14]. Further, the half-life in data set [5] is 35.9 h; in [18] it was 41.4 h. The values for the clearance in data set [7] and in data set [17] were 37.3 mL/min/kg and 15.8 mL/min/kg, respectively. Besides, the inhibition in vivo at 0.1 mg/kg with Mus musculus [8] was 15%. The values for the Vd in data set [10] and in [15] were 15.8 L/kg and 5.4 L/kg, respectively. Also, the solubility in data set [11] is greater than 5000 µg/mL. This compound registered a logD in data set [13] of 0.4.

As a reminder, the IC50 is the concentration needed to halve the response being measured. Broadly, the residual activity is the activity still measured, relative to the control. Broadly, the bioavailability is dose-corrected exposure relative to a reference, in per cent. For orientation: MRT means the average time that molecules of a dose stay in the body. What is called pKa is the negative logarithm of the acid dissociation constant. For orientation: half-life means how long it takes for the measured level to halve. The term solubility denotes the concentration that dissolves in the medium under given conditions. One may read the logD as lipophilicity at a set pH, counting ionised and neutral species.
